In brackets after ≈: the same amount, converted by molar mass.
Assays:
Format in all cases: functional
[1] = test system: Pseudomonas aeruginosa; assay: Antibacterial activity against IMP-4 producing Pseudomonas aeruginosa isolate 209471 after 18 hrs in presence of BPL by CLSI broth microdilution method; settings: isolate 209471, 18 h
How it was run: (§1)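 CLSI broth microdilution against clinical isolates (ESBL E. coli, KPC-2 MDR K. pneumoniae, IMP-4 MDR P. aeruginosa; five per species). Iron limitation: Mueller-Hinton broth supplemented with 16 mg/liter 2,2'-bipyridyl to complex iron and induce iron uptake systems. Read-out: MIC.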

[2] = test system: Klebsiella pneumoniae; assay: Selectivity index, ratio of MIC for against KPC-2 producing Klebsiella pneumoniae isolate 209735 to MIC for against KPC-2 producing Klebsiella pneumoniae isolate 209735 in presence of BPL
[3] = test system: Klebsiella pneumoniae; assay: Antibacterial activity against KPC-2 producing Klebsiella pneumoniae isolate 209735 after 18 hrs by CLSI broth microdilution method; settings: isolate 209735, 18 h
[4] = test system: Escherichia coli; assay: Antibacterial activity against extended-spectrum beta-lactamase producing Escherichia coli isolate 212648 after 18 hrs by CLSI broth microdilution method; settings: isolate 212648, 18 h
[5] = test system: Escherichia coli; assay: Antibacterial activity against extended-spectrum beta-lactamase producing Escherichia coli isolate 208687 after 18 hrs in presence of BPL by CLSI broth microdilution method; settings: isolate 208687, 18 h; how it was run: as §1
[6] = test system: Escherichia coli; assay: Antibacterial activity against Escherichia coli isolate 210737 after 18 hrs in presence of BPL by CLSI broth microdilution method; settings: isolate 210737, 18 h; how it was run: as §1
[7] = test system: Klebsiella pneumoniae; assay: Antibacterial activity against KPC-2 producing Klebsiella pneumoniae isolate 212229 after 18 hrs in presence of BPL by CLSI broth microdilution method; settings: isolate 212229, 18 h; how it was run: as §1
[8] = test system: Pseudomonas aeruginosa; assay: Antibacterial activity against IMP-4 producing Pseudomonas aeruginosa isolate 208247 after 18 hrs in presence of BPL by CLSI broth microdilution method; settings: isolate 208247, 18 h; how it was run: as §1
[9] = test system: Klebsiella pneumoniae; assay: Antibacterial activity against KPC-2 producing Klebsiella pneumoniae isolate 209735 after 18 hrs in presence of BPL by CLSI broth microdilution method; settings: isolate 209735, 18 h; how it was run: as §1
[10] = test system: Klebsiella pneumoniae; assay: Selectivity index, ratio of MIC for against KPC-2 producing Klebsiella pneumoniae isolate 212229 to MIC for against KPC-2 producing Klebsiella pneumoniae isolate 212229 in presence of BPL
[11] = test system: Pseudomonas aeruginosa; assay: Selectivity index, ratio of MIC for against IMP-4 producing Pseudomonas aeruginosa isolate 208247 to MIC for against IMP-4 producing Pseudomonas aeruginosa isolate 208247 in presence of BPL
[12] = test system: Pseudomonas aeruginosa; assay: Antibacterial activity against IMP-4 producing Pseudomonas aeruginosa isolate 212886 after 18 hrs in presence of BPL by CLSI broth microdilution method; settings: isolate 212886, 18 h; how it was run: as §1
[13] = test system: Escherichia coli; assay: Antibacterial activity against extended-spectrum beta-lactamase producing Escherichia coli isolate 209285 after 18 hrs by CLSI broth microdilution method; settings: isolate 209285, 18 h
[14] = test system: Pseudomonas aeruginosa; assay: Antibacterial activity against IMP-4 producing Pseudomonas aeruginosa isolate 212886 after 18 hrs by CLSI broth microdilution method; settings: isolate 212886, 18 h
[15] = test system: Klebsiella pneumoniae; assay: Antibacterial activity against KPC-2 producing Klebsiella pneumoniae isolate 209632 after 18 hrs by CLSI broth microdilution method; settings: isolate 209632, 18 h
[16] = test system: Klebsiella pneumoniae; assay: Selectivity index, ratio of MIC for against KPC-2 producing Klebsiella pneumoniae isolate 212423 to MIC for against KPC-2 producing Klebsiella pneumoniae isolate 212423 in presence of BPL
[17] = test system: Pseudomonas aeruginosa; assay: Antibacterial activity against IMP-4 producing Pseudomonas aeruginosa isolate 209471 after 18 hrs by CLSI broth microdilution method; settings: isolate 209471, 18 h
[18] = test system: Klebsiella pneumoniae; assay: Selectivity index, ratio of MIC for against KPC-2 producing Klebsiella pneumoniae isolate 209632 to MIC for against KPC-2 producing Klebsiella pneumoniae isolate 209632 in presence of BPL
[19] = test system: Pseudomonas aeruginosa; assay: Selectivity index, ratio of MIC for against IMP-4 producing Pseudomonas aeruginosa isolate 212886 to MIC for against IMP-4 producing Pseudomonas aeruginosa isolate 212886 in presence of BPL
[20] = test system: Pseudomonas aeruginosa; assay: Selectivity index, ratio of MIC for against IMP-4 producing Pseudomonas aeruginosa isolate 209321 to MIC for against IMP-4 producing Pseudomonas aeruginosa isolate 209321 in presence of BPL
[21] = test system: Pseudomonas aeruginosa; assay: Antibacterial activity against IMP-4 producing Pseudomonas aeruginosa isolate 209321 after 18 hrs by CLSI broth microdilution method; settings: isolate 209321, 18 h
[22] = test system: Escherichia coli; assay: Selectivity index, ratio of MIC for against Escherichia coli isolate 210737 to MIC for Escherichia coli isolate 210737 in presence of BPL
[23] = test system: Escherichia coli; assay: Antibacterial activity against extended-spectrum beta-lactamase producing Escherichia coli isolate 209285 after 18 hrs in presence of BPL by CLSI broth microdilution method; settings: isolate 209285, 18 h; how it was run: as §1
[24] = test system: Escherichia coli; assay: Antibacterial activity against extended-spectrum beta-lactamase producing Escherichia coli isolate 106342 after 18 hrs in presence of BPL by CLSI broth microdilution method; settings: isolate 106342, 18 h; how it was run: as §1
[25] = test system: Escherichia coli; assay: Selectivity index, ratio of MIC for against extended-spectrum beta-lactamase producing Escherichia coli isolate 209285 to MIC for extended-spectrum beta-lactamase producing Escherichia coli isolate 209285 in presence of BPL
[26] = test system: Klebsiella pneumoniae; assay: Antibacterial activity against KPC-2 producing Klebsiella pneumoniae isolate 212229 after 18 hrs by CLSI broth microdilution method; settings: isolate 212229, 18 h
[27] = test system: Klebsiella pneumoniae; assay: Antibacterial activity against KPC-2 producing Klebsiella pneumoniae isolate 212232 after 18 hrs in presence of BPL by CLSI broth microdilution method; settings: isolate 212232, 18 h; how it was run: as §1
[28] = test system: Escherichia coli; assay: Antibacterial activity against Escherichia coli isolate 210737 after 18 hrs by CLSI broth microdilution method; settings: isolate 210737, 18 h
[29] = test system: Escherichia coli; assay: Selectivity index, ratio of MIC for against extended-spectrum beta-lactamase producing Escherichia coli isolate 212648 to MIC for extended-spectrum beta-lactamase producing Escherichia coli isolate 212648 in presence of BPL
[30] = test system: Klebsiella pneumoniae; assay: Selectivity index, ratio of MIC for against KPC-2 producing Klebsiella pneumoniae isolate 212232 to MIC for against KPC-2 producing Klebsiella pneumoniae isolate 212232 in presence of BPL
[31] = test system: Pseudomonas aeruginosa; assay: Antibacterial activity against IMP-4 producing Pseudomonas aeruginosa isolate 207272 after 18 hrs in presence of BPL by CLSI broth microdilution method; settings: isolate 207272, 18 h; how it was run: as §1
[32] = test system: Escherichia coli; assay: Selectivity index, ratio of MIC for against extended-spectrum beta-lactamase producing Escherichia coli isolate 208687 to MIC for extended-spectrum beta-lactamase producing Escherichia coli isolate 208687 in presence of BPL
[33] = test system: Klebsiella pneumoniae; assay: Antibacterial activity against KPC-2 producing Klebsiella pneumoniae isolate 209632 after 18 hrs in presence of BPL by CLSI broth microdilution method; settings: isolate 209632, 18 h; how it was run: as §1
[34] = test system: Klebsiella pneumoniae; assay: Antibacterial activity against KPC-2 producing Klebsiella pneumoniae isolate 212423 after 18 hrs in presence of BPL by CLSI broth microdilution method; settings: isolate 212423, 18 h; how it was run: as §1
[35] = test system: Escherichia coli; assay: Selectivity index, ratio of MIC for against extended-spectrum beta-lactamase producing Escherichia coli isolate 106342 to MIC for extended-spectrum beta-lactamase producing Escherichia coli isolate 106342 in presence of BPL
[36] = test system: Escherichia coli; assay: Antibacterial activity against extended-spectrum beta-lactamase producing Escherichia coli isolate 208687 after 18 hrs by CLSI broth microdilution method; settings: isolate 208687, 18 h
[37] = test system: Pseudomonas aeruginosa; assay: Antibacterial activity against IMP-4 producing Pseudomonas aeruginosa isolate 208247 after 18 hrs by CLSI broth microdilution method; settings: isolate 208247, 18 h
[38] = test system: Pseudomonas aeruginosa; assay: Selectivity index, ratio of MIC for against IMP-4 producing Pseudomonas aeruginosa isolate 207272 to MIC for against IMP-4 producing Pseudomonas aeruginosa isolate 207272 in presence of BPL
[39] = test system: Klebsiella pneumoniae; assay: Antibacterial activity against KPC-2 producing Klebsiella pneumoniae isolate 212423 after 18 hrs by CLSI broth microdilution method; settings: isolate 212423, 18 h
[40] = test system: Klebsiella pneumoniae; assay: Antibacterial activity against KPC-2 producing Klebsiella pneumoniae isolate 212232 after 18 hrs by CLSI broth microdilution method; settings: isolate 212232, 18 h
[41] = test system: Pseudomonas aeruginosa; assay: Antibacterial activity against IMP-4 producing Pseudomonas aeruginosa isolate 207272 after 18 hrs by CLSI broth microdilution method; settings: isolate 207272, 18 h
[42] = test system: Pseudomonas aeruginosa; assay: Antibacterial activity against IMP-4 producing Pseudomonas aeruginosa isolate 209321 after 18 hrs in presence of BPL by CLSI broth microdilution method; settings: isolate 209321, 18 h; how it was run: as §1
[43] = test system: Escherichia coli; assay: Antibacterial activity against extended-spectrum beta-lactamase producing Escherichia coli isolate 106342 after 18 hrs by CLSI broth microdilution method; settings: isolate 106342, 18 h
[44] = test system: Pseudomonas aeruginosa; assay: Selectivity index, ratio of MIC for against IMP-4 producing Pseudomonas aeruginosa isolate 209471 to MIC for against IMP-4 producing Pseudomonas aeruginosa isolate 209471 in presence of BPL
[45] = test system: Escherichia coli; assay: Antibacterial activity against extended-spectrum beta-lactamase producing Escherichia coli isolate 212648 after 18 hrs in presence of BPL by CLSI broth microdilution method; settings: isolate 212648, 18 h; how it was run: as §1

## CC(C)C(O/N=C(\C(=O)NC1C(=O)N(S(=O)(=O)O)C12CCC2)c1csc(N)n1)c1cc(=O)c(O)cn1O (stereo not given)
[1]
  MIC: 32 µg/mL
[2]
  Selectivity Index: >8
[3]
  MIC: > 64 µg/mL
[4]
  MIC: 2 µg/mL (≈ 3.59 µM)
[5]
  MIC: 0.5 µg/mL
[6]
  MIC: 0.5 µg/mL
[7]
  MIC: 8 µg/mL
[8]
  MIC: 16 µg/mL
[9]
  MIC: 8 µg/mL
[10]
  Selectivity Index: 4
[11]
  Selectivity Index: 1
[12]
  MIC: 16 µg/mL
[13]
  MIC: 4 µg/mL (≈ 7.19 µM)
[14]
  MIC: 16 µg/mL (≈ 28.7 µM)
[15]
  MIC: > 64 µg/mL
[16]
  Selectivity Index: >8
[17]
  MIC: 32 µg/mL (≈ 57.5 µM)
[18]
  Selectivity Index: >4
[19]
  Selectivity Index: 1
[20]
  Selectivity Index: 2
[21]
  MIC: 32 µg/mL (≈ 57.5 µM)
[22]
  Selectivity Index: 8
[23]
  MIC: 2 µg/mL
[24]
  MIC: 1 µg/mL
[25]
  Selectivity Index: 2
[26]
  MIC: 32 µg/mL (≈ 57.5 µM)
[27]
  MIC: 4 µg/mL
[28]
  MIC: 4 µg/mL (≈ 7.19 µM)
[29]
  Selectivity Index: 2
[30]
  Selectivity Index: 2
[31]
  MIC: 32 µg/mL
[32]
  Selectivity Index: 2
[33]
  MIC: 16 µg/mL
[34]
  MIC: 8 µg/mL
[35]
  Selectivity Index: 2
[36]
  MIC: 1 µg/mL (≈ 1.8 µM)
[37]
  MIC: 16 µg/mL (≈ 28.7 µM)
[38]
  Selectivity Index: 1
[39]
  MIC: > 64 µg/mL
[40]
  MIC: 8 µg/mL (≈ 14.4 µM)
[41]
  MIC: 32 µg/mL (≈ 57.5 µM)
[42]
  MIC: 16 µg/mL
[43]
  MIC: 2 µg/mL (≈ 3.59 µM)
[44]
  Selectivity Index: 1
[45]
  MIC: 1 µg/mL

## CC(C)C(O/N=C(\C(=O)N[C@@H]1C(=O)N(S(=O)(=O)O)[C@@H]1CSc1nnnn1C)c1csc(N)n1)c1cc(=O)c(O)cn1O (stereo not given in full)
[1]
  MIC: 64 µg/mL
[2]
  Selectivity Index: 4
[3]
  MIC: 2 µg/mL (≈ 3.1 µM)
[4]
  MIC: 0.5 µg/mL (≈ 0.776 µM)
[5]
  MIC: 0.06 µg/mL
[6]
  MIC: 0.25 µg/mL
[7]
  MIC: 0.5 µg/mL
[8]
  MIC: 16 µg/mL
[9]
  MIC: 0.5 µg/mL
[10]
  Selectivity Index: 2
[11]
  Selectivity Index: 2
[12]
  MIC: 32 µg/mL
[13]
  MIC: 1 µg/mL (≈ 1.55 µM)
[14]
  MIC: > 64 µg/mL
[15]
  MIC: 1 µg/mL (≈ 1.55 µM)
[16]
  Selectivity Index: 2
[17]
  MIC: 64 µg/mL (≈ 99.3 µM)
[18]
  Selectivity Index: 1
[19]
  Selectivity Index: >2
[20]
  Selectivity Index: 2
[21]
  MIC: 64 µg/mL (≈ 99.3 µM)
[22]
  Selectivity Index: 2
[23]
  MIC: 0.25 µg/mL
[24]
  MIC: 0.5 µg/mL
[25]
  Selectivity Index: 4
[26]
  MIC: 1 µg/mL (≈ 1.55 µM)
[27]
  MIC: 0.25 µg/mL
[28]
  MIC: 0.5 µg/mL (≈ 0.776 µM)
[29]
  Selectivity Index: 2
[30]
  Selectivity Index: 8
[31]
  MIC: 16 µg/mL
[32]
  Selectivity Index: 2
[33]
  MIC: 1 µg/mL
[34]
  MIC: 1 µg/mL
[35]
  Selectivity Index: 2
[36]
  MIC: 0.125 µg/mL (≈ 0.194 µM)
[37]
  MIC: 32 µg/mL (≈ 49.6 µM)
[38]
  Selectivity Index: 2
[39]
  MIC: 2 µg/mL (≈ 3.1 µM)
[40]
  MIC: 2 µg/mL (≈ 3.1 µM)
[41]
  MIC: 32 µg/mL (≈ 49.6 µM)
[42]
  MIC: 32 µg/mL
[43]
  MIC: 1 µg/mL (≈ 1.55 µM)
[44]
  Selectivity Index: 1
[45]
  MIC: 0.25 µg/mL
